Results of several laboratories.
Each line is one published result; the experiments were not run side by side.
Target: Aurora kinase B (AURKB, Homo sapiens, UniProt Q96GD4)
Observed: enzyme activity

SMILES	action	technique	tested at	remaining activity [%]
Cn1c(=O)n(-c2ccc(C(C)(C)C#N)cc2)c2c3cc(-c4cnc5ccccc5c4)ccc3ncc21	inhibitor		10 µM	101
CS(=O)(=O)CCNCc1ccc(-c2ccc3ncnc(Nc4ccc(OCc5cccc(F)c5)c(Cl)c4)c3c2)o1			0.5 µM	98.4
Cc1ccc(C(=O)Nc2ccc(CN3CCN(C)CC3)c(C(F)(F)F)c2)cc1C#Cc1cnc2cccnn12	inhibitor		23.5 nM	84
O=C1NC(=O)c2cc(Nc3ccc(F)cc3)c(Nc3ccc(F)cc3)cc21	inhibitor		0.5 µM	99.7
CCCOc1ccc(OC)c(F)c1C(=O)c1ccc(C(=O)N[C@@H]2CNC[C@H]2NC(=O)c2ccc3[nH]ncc3c2)cc1	inhibitor		10 µM	10
CC(C)(C)c1nc(-c2cccc(NS(=O)(=O)c3c(F)cccc3F)c2F)c(-c2ccnc(N)n2)s1	inhibitor	radiometric	1 µM	81
Cc1nn(CC(F)(F)F)cc1Nc1nccc(NCCCNC(=O)C2CCC2)n1	inhibitor	radiometric	1 µM	90
O=C(Nc1cnn(-c2csc(C(=O)NC3COC3)c2)c1)Nc1c(F)cccc1Cl	inhibitor		5 µM	69.8
COc1cc2c(N3CCN(C(=O)Nc4ccc(OC(C)C)cc4)CC3)ncnc2cc1OCCCN1CCCCC1			0.5 µM	89.6
Nc1ncnc2occ(-c3ccc(NC(=O)Nc4cc(C(F)(F)F)ccc4F)cc3)c12	inhibitor		20 µM	0.1
CCN(CC)c1ccc(C2=NNC(=O)CC2C)cc1[N+](=O)[O-] (stereo not shown)	inhibitor		10 µM	118
Cc1nn(CC(F)(F)F)cc1Nc1nccc(NCc2ccc(S(N)(=O)=O)cc2)n1	inhibitor	radiometric	1 µM	82
COc1cc(Nc2cnc(C#N)c(O[C@H](C)CN(C)C)n2)ncc1-c1cnn(C)c1	inhibitor	radiometric	1 µM	42
O=C(NCCCNc1nc(Nc2cccc(NC(=O)N3CCCC3)c2)ncc1I)c1cccs1	inhibitor	radiometric	1 µM	3
Nc1nc(NC2CCCCC2)sc1C(=O)c1ccccc1	inhibitor		10 µM	75
NS(=O)(=O)c1ccc(CNc2ccnc(Nc3cccc(NC(=O)N4CCCC4)c3)n2)cc1	inhibitor	radiometric	1 µM	53
Oc1cccc(-c2nc(N3CCOCC3)c3oc4ncccc4c3n2)c1	inhibitor		10 µM	95
CN1CCc2cc(Nc3ncc(C4CC4)c(NCCCNC(=O)C4CCC4)n3)ccc2C1	inhibitor	radiometric	1 µM	8
CC(C)(O)[C@H]1CC[C@H](Nc2ccc3ncc(-c4cccc(C(F)(F)F)c4)n3n2)CC1	inhibitor		1 µM	82.1
